Compound activity as filed in PubChem.
The sample as a whole holds a higher share of hits than the screen did.
DTT redox prof: compounds producing H2O2 with reducing agent – biochemical, NIH compound library profiling, artefact control for MLSCN library redox annotation, primary screen. AID 878. DTT-dependent redox cycling H2O2, phenol red/HRP absorbance; 100% = 100 µM peroxide control, 0% = buffer. 200,000 compounds, 0.03% hits. activation, % at 10 µM;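 active = activation of at least 50% relative to the plate's high and low controls in the primary single-dose screen; inactive = activation below 50%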;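 note: compound incubated with DTT at 0.8 mM final as the reducing agent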
Lmaj promast: Leishmania major promastigote growth inhibition; Leishmania major promastigotes, resazurin fluorescence viability; inhibition, % at 10 µM; 200,000 compounds, 9% hits; AID 1063; in the data active = inhibition above about 50%;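 note: promastigotes grown with compound for 44 hours at 28 °C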
MPTP inh: permeability transition pore inhibition. isolated mouse mitochondria, Ca2+ swelling absorbance, 30 min. inhibition, % at 10 µM. 360,000 compounds, 1.4% hits;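 active = inhibition of 50% or more, scaled per plate between neutral and stimulator controls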
Hep lipid drop: modulators of hepatic lipid droplet formation. AML12 mouse hepatocytes, oleate lipid droplets, BODIPY imaging. inhibition, % at 6.5 µM. 240,000 compounds, 0.4% hits;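 active = lipid droplet intensity inhibited by at least 50%, with more than 500 cells counted; inconclusive = wells with under 300 cells, treated as cytotoxic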
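Test system: AML12 mouse liver cells; schedule: overnight exposure; technique: high-content imaging of BODIPY-stained droplets and DAPI nuclei; read-out: % inhibition of corrected integrated BODIPY droplet signal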
T cruzi repl: T. cruzi replication inhibition. inhibition, % (concentration not given with the values). AID 1885. T. cruzi beta-gal in NIH3T3, luminescence, 90 h. 300,000 compounds, 1.4% hits;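 active = mean inhibition across valid replicates above about 55%, limit read from the data; inconclusive = mean below that limit but half or more replicates reach it; inactive = mean below it, under half of replicates reach it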;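 note: signal also drops with host cell toxicity which is not excluded here; higher percent means less beta-gal luminescence so fewer parasites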
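System: NIH/3T3 fibroblasts plus reporter T. cruzi. Medium: DMEM plus 2% FBS. Probe or stimulus: 5000 reporter trypomastigotes per well. Compound: single 50 nL compound addition per well in DMSO. Incubation: co-culture of at least 90 h after 3 h attachment. Detection: GalScreen β-gal luminescence, detergent lysis, 60 min. Evaluation: parasite load inhibition, %.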
A number is an active result.

What do the screens show for `CC1(C)CC(=O)C2=C(C1)Oc1ncn(Cc3ccco3)c(=N)c1C2c1ccccc1` (stereo unspecified)?
DTT redox prof: inactive; Lmaj promast: inactive; MPTP inh: inactive; T cruzi repl: inactive

How did COc1cc2nc(C3CCC3)nc(N3CCN(c4ccccn4)CC3)c2cc1OC do in these assays?
DTT redox prof: inactive; Lmaj promast: 54; MPTP inh: inactive; Hep lipid drop: inactive; T cruzi repl: inactive

What do the screens show for `Cc1ccc(NC(NC(=O)OCCn2c([N+](=O)[O-])cnc2C)C(Cl)(Cl)Cl)cc1` (stereo unspecified)?
DTT redox prof: inactive; Lmaj promast: inactive; Hep lipid drop: inactive; T cruzi repl: inactive

How did O=C(CSc1nc2ccccc2o1)N1N=C(c2cccs2)CC1c1ccc(F)cc1 (stereo unspecified) do in these assays?
DTT redox prof: inactive; Lmaj promast: 97; MPTP inh: inactive; Hep lipid drop: inactive; T cruzi repl: inactive

How did Cc1ccc(S(=O)(=O)NC2(C(F)(F)F)C(=O)Nc3c2c(=O)[nH]c(=O)n3-c2ccccc2)cc1 (stereo unspecified) do in these assays?
DTT redox prof: inactive; Lmaj promast: 72; MPTP inh: inactive; Hep lipid drop: inactive; T cruzi repl: inactive

How did CS(=O)(=O)N1CCN(c2ccccc2NC(=O)c2ccc(-c3ccc(Cl)cc3Cl)o2)CC1 do in these assays?
DTT redox prof: inactive; Lmaj promast: 91; MPTP inh: inactive; Hep lipid drop: inactive; T cruzi repl: inactive

Results for CCC1COCCS(=O)(=O)N1Cc1cccc(C(F)(F)F)c1 (stereo unspecified) ?
MPTP inh: inactive; Hep lipid drop: inactive; T cruzi repl: inactive

What do the screens show for `COCCCNC(=O)C(C)N1c2cccc3cccc(c23)S1(=O)=O` (stereo unspecified)?
MPTP inh: inactive; T cruzi repl: inactive

What do the screens show for `COc1ccc(C(=O)N2CCN(c3ccccc3)CC2)cc1S(=O)(=O)N1CCCC1`?
MPTP inh: inactive; Hep lipid drop: inactive; T cruzi repl: inactive

Results for Cc1ccc(OCCOCCNC(C)(C)C)c([N+](=O)[O-])c1 ?
DTT redox prof: inactive; Lmaj promast: 92; MPTP inh: inactive; Hep lipid drop: inactive; T cruzi repl: inactive

How did Cc1ccc(S(=O)(=O)NCc2ccc(C(=O)NC3CCCCC3)cc2)cc1 do in these assays?
MPTP inh: inactive; Hep lipid drop: inactive; T cruzi repl: inactive

Results for COC(=O)c1ccccc1NC(=O)CN1CCC(n2nnc3cc(C(F)(F)F)ccc32)CC1 ?
DTT redox prof: inactive; Lmaj promast: inactive; MPTP inh: inactive; Hep lipid drop: inactive; T cruzi repl: inactive

Results for C=CCN(C(=O)CNC(=O)c1ccco1)C(C(=O)NC1CCCCC1)c1ccc(OC)cc1 (stereo unspecified) ?
DTT redox prof: inactive; Lmaj promast: inactive; MPTP inh: inactive; Hep lipid drop: inactive; T cruzi repl: inactive

What do the screens show for `Cc1ccn2cc(-c3ccc(NC(=O)c4ccco4)cc3)nc2c1`?
DTT redox prof: inactive; Lmaj promast: 68; MPTP inh: inactive; Hep lipid drop: inactive; T cruzi repl: inactive

How did CCOc1cc(S(=O)(=O)N2CC=C(c3ccc(F)cc3)CC2)c(OCC)cc1-n1cnnn1 do in these assays?
DTT redox prof: inactive; Lmaj promast: 62; MPTP inh: inactive; T cruzi repl: inactive

How did Cc1nn(-c2cc(N3CCNCC3)ccc2[N+](=O)[O-])c(=O)c2ccccc12 do in these assays?
DTT redox prof: inactive; Lmaj promast: 67; MPTP inh: inactive; T cruzi repl: inactive

What do the screens show for `Cn1c(-c2ccc3c(c2)OCO3)cnc1NCc1ccccc1Cl`?
DTT redox prof: inactive; Lmaj promast: 96.0; MPTP inh: inactive; Hep lipid drop: inactive; T cruzi repl: inactive

Results for COC(=O)/C=C1\SC(N2CCOCC2)=C(c2ccc(OC)cc2)C1=O ?
DTT redox prof: inactive; Lmaj promast: inactive; MPTP inh: inactive; Hep lipid drop: inactive; T cruzi repl: inactive

What do the screens show for `CC1(C)CC(=O)C(C(C2=C(O)CC(C)(C)CC2=O)c2ccc(O)c([N+](=O)[O-])c2)=C(O)C1`?
DTT redox prof: inactive; Lmaj promast: inactive; MPTP inh: inactive; Hep lipid drop: inactive; T cruzi repl: inactive

How did CC1=NOC(=O)/C1=C\c1ccc(-c2ccccc2Br)o1 do in these assays?
DTT redox prof: inactive; Lmaj promast: 99; MPTP inh: inactive; Hep lipid drop: inactive; T cruzi repl: inactive

What do the screens show for `O=C(/C=C/c1cccc(Cl)c1)Nc1ccncc1`?
DTT redox prof: inactive; Lmaj promast: 60.7; MPTP inh: inactive; T cruzi repl: inactive

How did C=CCNCCCCOc1ccc(C)cc1[N+](=O)[O-] do in these assays?
DTT redox prof: inactive; Lmaj promast: 61; MPTP inh: inactive; T cruzi repl: inactive

Results for CCCC(=O)OCCNc1cc(Sc2nccn2C)c2nonc2c1[N+](=O)[O-] ?
DTT redox prof: inactive; Lmaj promast: 100; MPTP inh: inactive; Hep lipid drop: inactive; T cruzi repl: 61

What do the screens show for `CCCCN(CCCC)c1nc(OC)nc(-n2nnc(C(C)=O)c2C)n1`?
DTT redox prof: inactive; Lmaj promast: 62.5; MPTP inh: inactive; T cruzi repl: inactive

Results for O=C1NC(=O)C(=C2CCOC2=O)N1 ?
MPTP inh: inactive

Results for COc1cc2c(cc1NC(=O)Nc1cccc(C)c1)oc1ccccc12 ?
DTT redox prof: inactive; Lmaj promast: inactive; MPTP inh: inactive; Hep lipid drop: inactive; T cruzi repl: inactive

Results for COc1ccc(C(=O)c2ccc(Cl)cc2)cc1 ?
DTT redox prof: inactive; Lmaj promast: inactive; MPTP inh: inactive; Hep lipid drop: inactive; T cruzi repl: inactive

How did O=C(c1ccc2c(c1)OCO2)C1CCCN(Cc2ccccc2OC(F)F)C1 (stereo unspecified) do in these assays?
MPTP inh: inactive; Hep lipid drop: inactive; T cruzi repl: inactive

How did CCCCOCCCNC(=O)C[C@@H]1C[C@@]2(C(=O)OCC)CCCC=C2N(CCc2ccc(OC)c(OC)c2)C1=O do in these assays?
MPTP inh: inactive

How did Cn1nc(-c2ccccc2)cc1NC(=O)c1ccccc1 do in these assays?
MPTP inh: inactive; T cruzi repl: inactive

How did Cc1nnn(C23CC4CC(CC(CC(=O)Nc5ccc(C)c(C)c5)(C4)C2)C3)n1 do in these assays?
DTT redox prof: inactive; Lmaj promast: 68.1; MPTP inh: inactive; Hep lipid drop: inactive; T cruzi repl: inactive

What do the screens show for `COc1ccc(C(=S)N2CCOCC2)cc1OC(=O)c1ccccc1Cl`?
MPTP inh: inactive; Hep lipid drop: inactive; T cruzi repl: inactive

What do the screens show for `CCCCC(=O)NC(c1ccc(OC)c(OC)c1)c1c(O)ccc2ccccc12` (stereo unspecified)?
DTT redox prof: inactive; Lmaj promast: 100; MPTP inh: inactive; T cruzi repl: inactive

What do the screens show for `O=C(c1ccccc1)N1CCN(Cc2cccc(Oc3ccccc3)c2)CC1`?
DTT redox prof: inactive; Lmaj promast: inactive; MPTP inh: inactive; Hep lipid drop: inactive; T cruzi repl: inactive

How did COc1ccc2c(c1)C(C)=CC(C)(C)N2S(=O)(=O)c1ccc(Br)cc1 do in these assays?
DTT redox prof: inactive; Lmaj promast: 94.8; MPTP inh: inactive; Hep lipid drop: inconclusive; T cruzi repl: 67.1

Results for COc1ccc(C)cc1NC(=O)c1cc(C2CC2)nc2c1c(C)nn2C1CCS(=O)(=O)C1 (stereo unspecified) ?
MPTP inh: inactive
